From PubChem
CSC inhib: cancer stem cell viability inhibitors, primary screen, luminescence. AID 2717, 2010. 300,000 compounds, 1.1% hits. inhibition, % at 7.5 µM. cancer stem cell-like cells viability; in the data active means inhibition above about 75%; tested in HMLE shEcad cells
SKKanGAS inh: S. pyogenes SKKanGAS growth inhibitors in kanamycin, primary screen, streptokinase expression inhibitor project, SKKanGAS strain, BacTiter-Glo luminescence | 6 h | 300,000 compounds, 1.3% hits | inhibition, % at 7.5 µM | AID 1662, 2009;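 active means mean replicate score, as percent of positive control median, at least 50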;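 further: strain carries kanamycin resistance gene driven by streptokinase promoter and grows in 40 µg/ml kanamycin; loss of luminescence reflects streptokinase promoter inhibition or plain growth inhibition; 0% = median of DMSO wells and 100% = positive control at its reference dose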
Calb FLC: C. albicans growth inhibition with fluconazole, primary screen, CaCi-2 strain, Alamar Blue fluorescence; C. albicans CaCi-2 (fluconazole-resistant clinical isolate) + fluconazole, 48 h; growth inhibition, % (concentration not given with the values); 300,000 compounds, 0.57% hits;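 active means growth inhibition above about 58% in most replicates, limit read from the data, passing the limit was not always enough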;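 further: all wells also contain fluconazole at 8 µg/ml as a sub-toxic cotreatment; 0% = median of DMSO wells and 100% = median of geldanamycin control wells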
T cruzi repl: inhibitors of intracellular T. cruzi growth, primary screen, luminescence, NIH3T3 host cells | T. cruzi beta-gal in NIH3T3, 90 h | inhibition, % (test concentration not listed) | 300,000 compounds, 1.4% hits | AID 1885, 2009;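 active means mean inhibition across valid replicates above about 55%, limit read from the data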;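 further: signal also drops with host cell toxicity which is not excluded here; 0% = plate median of DMSO wells and 100% = zero luminescence signal; higher percent means less beta-gal luminescence so fewer parasites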
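Assay system: NIH/3T3 fibroblasts plus reporter T. cruzi. Amount: NIH/3T3 cells, 5,000 per well. Buffer or medium: DMEM, 2% fetal bovine serum. Doses: compound pinned at 50 nL/well, DMSO. Schedule: ≥90 h infection period, 3 h prior cell attachment. Signal: luminescent β-galactosidase signal after 60 min lysis. Read-out: parasite load inhibition, %.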
Beta cell apopt: inhibitors of cytokine-induced beta cell apoptosis, primary screen, luminescence; protection from apoptosis, % (test concentration not listed); 300,000 compounds, 0.8% hits; INS-1E cytokine-induced death, ATP luminescence, 48 h; percent of positive-control rescue, neutral wells zero;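 active means Every replicate reaches about 75%, or at least half do and their mean reaches it too, limit read from the data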;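 further: 0% = cytokine-treated negative control wells and 100% = positive control rescue; higher means more ATP so stronger rescue from cytokine killing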
Mdm2 MdmX PPI: inhibitors of human Mdm2-MdmX association, primary screen, cell-based, luminescence, split luciferase, SaOS-2, uHTS; Protein Mdm4 (Homo sapiens) + E3 ubiquitin-protein ligase Mdm2 (Homo sapiens), …; SaOS-2 split-luciferase Mdm2/MdmX complementation; inhibition, % at 8 µM; 330,000 compounds, 3% hits; AID 485346, 2010;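 active means inhibition of at least 50% at 8 µM in the primary screen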
An asterisk follows results filed as active. Hits are enriched below; roughly 5.7% of the tested compounds scored in any of these assays.

Results for C=CCC[C@H](Cc1ccc(F)cc1)C(=O)OC[C@H](Cc1c[nH]c2ccccc12)NC(=O)[C@H](CC=C)CC(=O)N[C@H](CO)Cc1ccccc1 ?
Beta cell apopt: 8; Mdm2 MdmX PPI: -3

What do the screens show for `CN(C)CCCN(C(=O)c1ccc(S(=O)(=O)N2CCc3ccccc32)cc1)c1nc2c(Cl)cccc2s1`?
CSC inhib: 50; SKKanGAS inh: 19; Calb FLC: -13; T cruzi repl: 55*; Beta cell apopt: 0; Mdm2 MdmX PPI: 30

Results for O=C(Nc1nnc(-c2ccccn2)o1)c1ccc(Br)cc1 ?
CSC inhib: 11; SKKanGAS inh: 6; Calb FLC: 98*; T cruzi repl: -53; Beta cell apopt: 6; Mdm2 MdmX PPI: 20

What do the screens show for `CCN(CC)S(=O)(=O)c1cc(NC(=O)CNc2cccc(S(=O)(=O)N3CCOCC3)c2)ccc1C`?
CSC inhib: -2; SKKanGAS inh: -1; Calb FLC: 6; T cruzi repl: -6; Beta cell apopt: 34; Mdm2 MdmX PPI: 29

Results for CCCCn1c(SCC(=O)c2ccc(O)c(O)c2)nc2ccsc2c1=O ?
CSC inhib: 30; SKKanGAS inh: 24; Calb FLC: 107*; T cruzi repl: -48; Beta cell apopt: -2; Mdm2 MdmX PPI: 30

How did COc1ccc(NC(=O)CN(C)C(=O)c2ccc(S(=O)(=O)Nc3ccccc3F)cc2)cc1 do in these assays?
CSC inhib: -1; SKKanGAS inh: -3; Calb FLC: -1; T cruzi repl: -16; Mdm2 MdmX PPI: -3

Results for Cc1n[nH]c(C)c1CCOc1ccc(C(C)C)cc1 ?
SKKanGAS inh: 96*; Calb FLC: 32; T cruzi repl: 12; Beta cell apopt: 9; Mdm2 MdmX PPI: -33

How did CN1/C(=C\C(=S)Nc2ccccc2)C(C)(C)c2ccccc21 do in these assays?
CSC inhib: -2; SKKanGAS inh: -11; Calb FLC: -31; T cruzi repl: 36; Beta cell apopt: 120*; Mdm2 MdmX PPI: 25

How did COC(=O)c1c(NC(=O)CSc2nc(-c3ccco3)cc(C(F)(F)F)n2)sc2c1CCCC2 do in these assays?
CSC inhib: 15; SKKanGAS inh: -4; Calb FLC: 7; T cruzi repl: 4; Beta cell apopt: -1; Mdm2 MdmX PPI: 25

How did CCN(CC(=O)Nc1ccc2c(c1)OCCO2)CC(=O)Nc1ccc(C)c(S(=O)(=O)N(C)C)c1 do in these assays?
CSC inhib: -15; Beta cell apopt: -3; Mdm2 MdmX PPI: 18

What do the screens show for `Cc1cc(C)n(-c2nc(C)nc(NCc3ccccc3)n2)n1`?
CSC inhib: -9; SKKanGAS inh: 58*; Calb FLC: -5; T cruzi repl: -32; Beta cell apopt: 7; Mdm2 MdmX PPI: 13

Results for O=[N+]([O-])c1ccc(S(=O)(=O)N2CCN(c3ccnc4cc(Cl)ccc34)CC2)cc1 ?
CSC inhib: 2; SKKanGAS inh: 2; Calb FLC: -24; T cruzi repl: 60*; Beta cell apopt: 2; Mdm2 MdmX PPI: 26

How did Cc1ccc(C(=O)CC(=O)c2ccc(C)cc2O)cc1 do in these assays?
CSC inhib: 12; SKKanGAS inh: 62*; Calb FLC: 1; T cruzi repl: -6; Beta cell apopt: -3

How did Cc1ccc(-c2cc[n+](Cc3ccccc3)cc2)cc1 do in these assays?
CSC inhib: 4; Calb FLC: -21; Beta cell apopt: 51; Mdm2 MdmX PPI: 16

Results for C=CCn1c(COc2ccccc2)nnc1SCC(=O)N/N=C/c1cc(Cl)ccc1O ?
CSC inhib: 21; SKKanGAS inh: 63*; Calb FLC: -3; T cruzi repl: -8; Beta cell apopt: -10; Mdm2 MdmX PPI: 24

How did CC(C)NC(=O)CSc1nc(-c2cccs2)cc(-c2ccccc2)c1C#N do in these assays?
CSC inhib: -17; SKKanGAS inh: -6; Calb FLC: 10; T cruzi repl: 12; Beta cell apopt: 4; Mdm2 MdmX PPI: 35

What do the screens show for `Cc1ccnc(NS(=O)(=O)c2ccc(NS(=O)(=O)c3cc(Cl)ccc3Cl)cc2)n1`?
CSC inhib: 1; SKKanGAS inh: 19; Calb FLC: 13; T cruzi repl: -19; Beta cell apopt: -1; Mdm2 MdmX PPI: -25

What do the screens show for `Cc1nc(NC(=O)CC(C)C)sc1-c1csc(Nc2ccc(Cl)cc2Cl)n1`?
CSC inhib: 80*; SKKanGAS inh: 34; Calb FLC: 0; T cruzi repl: 52; Beta cell apopt: 8; Mdm2 MdmX PPI: -2

How did CCOC(=O)CSc1nc(-c2ccccn2)ncc1OC do in these assays?
CSC inhib: 1; SKKanGAS inh: 11; Calb FLC: -5; T cruzi repl: -2; Beta cell apopt: 0; Mdm2 MdmX PPI: -22

What do the screens show for `Cc1cccc(C2CC3(CC(C)(C)NC(=S)N3)Oc3cc(O)ccc32)c1` (stereo not given)?
CSC inhib: 6; SKKanGAS inh: 3; Calb FLC: 80*; T cruzi repl: 25; Beta cell apopt: 4; Mdm2 MdmX PPI: 5

What do the screens show for `Clc1ccc(-c2nnc(-c3ccccc3)c(-c3ccccc3)n2)cc1`?
CSC inhib: 85*; SKKanGAS inh: 25; Calb FLC: -27; T cruzi repl: 24; Beta cell apopt: 3; Mdm2 MdmX PPI: -8

What do the screens show for `CC(C)(C)C(=O)NC(=S)NNC(=O)c1ccc(Cl)cc1Cl`?
CSC inhib: 18; SKKanGAS inh: 73*; Calb FLC: -2; T cruzi repl: 15; Beta cell apopt: 30; Mdm2 MdmX PPI: 16

Results for CC(=O)NN1C(=O)c2ccc3c4c(ccc(c24)C1=O)C(=O)N(NC(C)=O)C3=O ?
CSC inhib: 42; SKKanGAS inh: 22; Calb FLC: 3; T cruzi repl: 5; Beta cell apopt: 108*; Mdm2 MdmX PPI: 39

What do the screens show for `CN(C)c1ccc(NC(=O)c2cn(-c3ccccc3)nc2-c2cccs2)cc1`?
CSC inhib: -3; SKKanGAS inh: -1; Calb FLC: 13; T cruzi repl: 14; Mdm2 MdmX PPI: 10

Results for Nc1nonc1C(=O)NCCN=Cc1ccccc1O ?
CSC inhib: -7; SKKanGAS inh: -1; Calb FLC: -1; T cruzi repl: -9; Beta cell apopt: -6; Mdm2 MdmX PPI: 7

What do the screens show for `Cc1ccc(S(=O)(=O)Nc2ccc(Cl)cc2)cc1NC(=O)c1cc2c(s1)CCCC2`?
CSC inhib: 20; SKKanGAS inh: 53*; Calb FLC: 15; T cruzi repl: 75*; Beta cell apopt: 8; Mdm2 MdmX PPI: -16

How did CN(C(=O)COC(=O)c1ccc(Br)c([N+](=O)[O-])c1)c1c(N)n(Cc2ccccc2)c(=O)[nH]c1=O do in these assays?
CSC inhib: 0; SKKanGAS inh: -1; Calb FLC: 1; T cruzi repl: -2; Beta cell apopt: 1; Mdm2 MdmX PPI: -29
